Measured values from article PMC411066 (BMC Medicine, 2004).
Values joined by “and” are separate entries in the source; they are usually repeats but may differ in a detail not shown here. Identical values can stand only once.

Legend:
Serum digoxin = format: in vivo, human
Outline: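 Trough serum samples at steady state from 618 digoxin-monitoring patients, assayed by fluorescence polarization immunoassay. Orally given comedications were classed as P-gp inhibitors by PubMed search: Class I, documented in vivo effect on digoxin kinetics; Class II, in vitro inhibition only. Means ± SE from a General Linear Model adjusted for age, sex, digoxin dose and total prescribed drugs, covariates at their means.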

P-gp = conditions: cited from earlier work

Structure (SMILES) | Adjusted S-digoxin mean ± SE (Serum digoxin; patients taking one Class I P-gp inhibitor, N = 96) [nmol/L] | Adjusted S-digoxin mean ± SE (Serum digoxin; patients taking one P-gp inhibitor, N = 204, multivariate) [nmol/L] | S-digoxin with Class II P-gp inhibitors compared with no P-gp inhibitors (Serum digoxin; patients taking one or two Class II P-gp inhibitors, differences not significant in the multivariate model) | Adjusted S-digoxin mean ± SE (Serum digoxin; patients taking three P-gp inhibitors, N = 8, multivariate) [nmol/L] | Adjusted S-digoxin mean ± SE (Serum digoxin; patients taking two Class I P-gp inhibitors, N = 17) | Adjusted S-digoxin mean ± SE (Serum digoxin; patients taking two P-gp inhibitors, N = 78, multivariate) [nmol/L] | S-digoxin mean ± SE (Serum digoxin; patients with concomitant P-gp inhibitors, all patients on spironolactone excluded) [nmol/L] | Adjusted S-digoxin mean ± SE (Serum digoxin; patients with ≥ 1 P-gp inhibitor, N = 290, adjusted for age, sex, digoxin dose and total number of prescribed drugs) [nmol/L] | In vitro P-gp inhibition (P-gp)
C[C@H]1O[C@@H](O[C@H]2[C@@H](O)C[C@H](O[C@H]3[C@@H](O)C[C@H](O[C@H]4CC[C@@]5(C)[C@H](CC[C@@H]6[C@@H]5C[C@@H](O)[C@]5(C)[C@@H](C7=CC(=O)OC7)CC[C@]65O)C4)O[C@@H]3C)O[C@@H]2C)C[C@H](O)[C@@H]1O [digoxin] | 1.65 ± 0.07 | 1.51 ± 0.05 | tended to have elevated S-digoxin levels | 2.00 ± 0.25 | 1.83 ± 0.07 nmol/L and 1.83 ± 0.17 nmol/L | 1.59 ± 0.08 | 1.46 ± 0.05 | 1.55 ± 0.04 | –
CC[C@H](C)C(=O)O[C@H]1C[C@H](O)C=C2C=C[C@H](C)[C@H](CC[C@@H](O)C[C@@H](O)CC(=O)O)[C@H]21 [pravastatin] | – | – | – | – | – | – | – | – | not an in vitro P-gp inhibitor
